Published values of several laboratories.
Compare with care: the assays were run in different laboratories.
Target: Mitogen-activated protein kinase 14 (MAPK14, Homo sapiens, UniProt Q16539)

CS(=O)(=O)c1cc(C2(NC(=O)c3cncc4c3cnn4-c3ccc(F)cc3)CC2)ccn1 — remaining binding (cell-free assay, competition with immobilised ligand; 1 µM): 100%
O=C(NCCCN1CCOCC1)c1ccc(Nc2ncc(Cl)c(-c3ccc(Cl)s3)n2)cc1 — remaining binding (binding, competition with immobilised ligand; 1 µM): 100%
CNCc1ccccc1-c1csc([C@H](C)Nc2nc(C)nc3cc(OC)c(OC)cc23)c1 — remaining binding (cell-free assay, competition with immobilised ligand; 1 µM): 100%
CCN1CCN(Cc2ccc(C(=O)Nc3ccc(C)c(Oc4ccc5c(c4)CC(=O)N5)c3)cc2C(F)(F)F)CC1 — remaining binding (binding, competition with immobilised ligand; 1 µM): 18%
c1cnn2ncc(-c3ccnc(N4CCC45COC5)n3)c2c1 — remaining binding (binding; 1 µM): 87%
O=C(O)c1cc(-c2ccc(C3CCNCC3)cc2)c2ccc(-c3ccc(C(F)(F)F)cc3)cc2c1 — remaining binding (cell-free assay, competition with immobilised ligand; 1 µM): 100%
CN(C)c1nccc(-c2cnc3ncccn23)n1 — remaining binding (binding; 1 µM): 100%
O=C1CCc2cc(Nc3cc(OC4CCOCC4)c([N+](=O)[O-])cc3Cl)ccc2N1 — remaining binding (cell-free assay, competition with immobilised ligand; 1 µM): 100%
O=C(c1ccc(Nc2nccc(-c3cc4ccccc4s3)n2)cc1)N1CCC(N2CCCC2)CC1 — remaining binding (binding, competition with immobilised ligand; 1 µM): 100%
N#Cc1ccccc1CSc1nnc2c(n1)[nH]c1ccccc12 — remaining binding (binding, competition with immobilised ligand; 10 µM): 100%
O=C(Nc1c[nH]nc1C(=O)NC1CCNCC1)c1cc(F)cc(F)c1 — remaining binding (binding, competition with immobilised ligand; 1 µM): 100%
O=C(NCCCN1CCOCC1)c1ccc(Nc2nccc(-c3cc4ccccc4s3)n2)cc1 — remaining binding (binding, competition with immobilised ligand; 1 µM): 96%
FC(F)(F)Oc1cccc(-c2cnc3ccc(-c4ccncc4)nn23)c1 — remaining binding (cell-free assay, competition with immobilised ligand; 5 µM): 94%
COc1ncc2cc3ccccc3nc2c1C#N — remaining binding (cell-free assay, competition with immobilised ligand; 5 µM): 100%
COc1cc(-c2cn(C3CCc4ccccc4N(CC(F)(F)F)C3=O)nn2)ccc1-n1ccc(C)n1 (stereo not shown) — remaining binding (cell-free assay, competition with immobilised ligand; 1 µM): 94%
C[C@@H]1CCN(c2nccc(-c3cnn4ncccc34)n2)C1 — remaining binding (binding; 1 µM): 100%
COc1cnc(Nc2cccc(S(N)(=O)=O)c2)nc1N1CCN(c2ccccc2)C(=O)C1 — remaining binding (binding, competition with immobilised ligand; 1 µM): 100%
CN(CCCC(F)(F)F)c1nccc(-c2cnn3ncccc23)n1 — remaining binding (binding; 1 µM): 100%
CC(=O)c1c(NS(C)(=O)=O)c2cc(-c3ccc(Cl)cc3)c(-c3ccc(Cl)cc3Cl)nc2n(C)c1=O — remaining binding (cell-free assay, competition with immobilised ligand; 1 µM): 100%
COc1ccnn2ncc(-c3ccnc(N(C)C)n3)c12 — remaining binding (binding; 1 µM): 87%
C[C@@H]1CN(c2ccc3ncc(-c4ccc5[nH]nc(C6CC6)c5c4)n3n2)C[C@H](C)O1 — remaining binding (binding, competition with immobilised ligand; 0.5 µM): 100%
N[C@H]1CCN(c2nccc(-c3cnn4ncccc34)n2)C1 — remaining binding (binding; 1 µM): 100%
CNC(=O)c1ccc(Nc2ncc(C(F)(F)F)c(NCc3nccnc3N(C)S(C)(=O)=O)n2)cc1 — remaining binding (cell-free assay, competition with immobilised ligand; 0.1 µM): 100%
CN(C)c1ncc(F)c(-c2cnn3ncccc23)n1 — remaining binding (binding; 1 µM): 100%
COC(=O)Nc1nc2ccc(C(=O)c3ccccc3)cc2[nH]1 — remaining binding (cell-free assay, competition with immobilised ligand; 10 µM): 17%
